This is an account of results in ChEMBL document CHEMBL1132569.

Where only a bound is given, the exact number is not on record here.

The target of test [1] is T1, Muscarinic acetylcholine receptor M1 (Homo sapiens) (UniProt P11229).
T1 sequence (whole entry): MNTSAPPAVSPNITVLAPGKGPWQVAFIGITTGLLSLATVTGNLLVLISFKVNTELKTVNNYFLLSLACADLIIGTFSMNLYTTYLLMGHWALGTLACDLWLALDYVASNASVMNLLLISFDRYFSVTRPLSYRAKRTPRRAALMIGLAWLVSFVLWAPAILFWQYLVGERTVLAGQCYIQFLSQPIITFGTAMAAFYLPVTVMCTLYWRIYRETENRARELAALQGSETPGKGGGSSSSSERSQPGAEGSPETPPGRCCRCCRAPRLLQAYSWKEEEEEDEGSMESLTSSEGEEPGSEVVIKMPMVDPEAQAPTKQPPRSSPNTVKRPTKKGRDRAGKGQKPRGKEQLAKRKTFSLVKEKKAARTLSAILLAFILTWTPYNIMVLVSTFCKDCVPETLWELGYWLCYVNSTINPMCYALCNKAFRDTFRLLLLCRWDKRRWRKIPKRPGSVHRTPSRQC
Put plainly: Cooperativity with acetylcholine at human muscarinic acetylcholine receptor M1. The essentials:
(§1)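 Equilibrium ³H-NMS binding in CHO membranes expressing human m1–m5 receptors was measured with and without ACh, alone and with three agent concentrations. Data were converted to affinity ratios, meaning apparent primary-ligand affinity with agent divided by affinity without it.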

The target in test [2] is T1, Muscarinic acetylcholine receptor M1 (Homo sapiens). Put plainly: Cooperativity with NMS at human muscarinic acetylcholine receptor M1. The essentials: as §1
The target in test [3] is Muscarinic acetylcholine receptor M3 (Homo sapiens) (UniProt P20309). The experiment in a line: Binding affinity at the NMS liganded human muscarinic acetylcholine receptor M3 was estimated as log affinity (log1/M). An outline of the steps:
(§2)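 Equilibrium runs were ≥2 h with 2 × 10⁻⁴ M GTP and 0.1–0.7 nM ³H-NMS. Nonspecific binding was defined with 10⁻⁶ M QNB, and bound ligand was filtered and counted. Log affinities came from semiquantitative plus off-rate, quantitative equilibrium, or nonequilibrium assays, fitted by nonlinear least squares to the allosteric ternary complex model.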

The target of test [4] is T2, Muscarinic acetylcholine receptor M2 (Homo sapiens) (UniProt P08172).
T2 sequence (whole entry): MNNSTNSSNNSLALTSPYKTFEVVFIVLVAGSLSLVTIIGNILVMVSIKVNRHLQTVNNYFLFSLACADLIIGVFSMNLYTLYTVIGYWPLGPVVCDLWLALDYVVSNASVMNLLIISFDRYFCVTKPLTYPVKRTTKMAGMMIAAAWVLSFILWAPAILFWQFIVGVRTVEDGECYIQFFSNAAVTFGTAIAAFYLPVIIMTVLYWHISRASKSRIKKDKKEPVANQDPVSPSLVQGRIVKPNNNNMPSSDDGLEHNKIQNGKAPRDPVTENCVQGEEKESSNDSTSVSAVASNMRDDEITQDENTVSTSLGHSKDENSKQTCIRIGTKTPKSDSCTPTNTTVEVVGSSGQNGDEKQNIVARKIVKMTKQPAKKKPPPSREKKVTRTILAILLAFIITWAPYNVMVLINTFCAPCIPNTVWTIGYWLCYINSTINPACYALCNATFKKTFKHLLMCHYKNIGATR
The experiment in a line: Binding affinity at the NMS liganded human muscarinic acetylcholine receptor M2 was estimated as log affinity (log1/M). An outline of the steps: as §2

Test [5] concerns the target T3, Muscarinic acetylcholine receptor M4 (Homo sapiens) (UniProt P08173).
T3 sequence (whole entry): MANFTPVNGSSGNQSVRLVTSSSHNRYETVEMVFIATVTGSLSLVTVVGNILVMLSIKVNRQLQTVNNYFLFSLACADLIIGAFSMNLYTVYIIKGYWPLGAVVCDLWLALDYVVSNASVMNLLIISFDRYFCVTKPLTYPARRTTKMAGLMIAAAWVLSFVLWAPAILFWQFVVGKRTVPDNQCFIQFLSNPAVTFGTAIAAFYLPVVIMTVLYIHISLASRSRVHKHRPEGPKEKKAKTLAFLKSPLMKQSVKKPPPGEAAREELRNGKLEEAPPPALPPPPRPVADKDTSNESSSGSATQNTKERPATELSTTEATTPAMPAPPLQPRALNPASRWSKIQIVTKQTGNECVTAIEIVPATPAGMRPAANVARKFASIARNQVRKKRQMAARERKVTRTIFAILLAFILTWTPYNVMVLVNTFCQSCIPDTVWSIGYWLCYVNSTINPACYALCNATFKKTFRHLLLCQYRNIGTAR
The experiment in a line: Binding affinity at the NMS liganded human muscarinic acetylcholine receptor M4 was estimated as log affinity (log1/M). The essentials: as §2

Test [6] concerns the target T2, Muscarinic acetylcholine receptor M2 (Homo sapiens). Put plainly: Cooperativity with acetylcholine at human muscarinic acetylcholine receptor M2. An outline of the steps:
as §1

In test [7] the target is Muscarinic acetylcholine receptor M3 (Homo sapiens) (UniProt P20309). Put plainly: Binding affinity at the unliganded human muscarinic acetylcholine receptor M3 was estimated as log affinity (log1/M). The essentials:
as §2

Test [8] deals with T1, Muscarinic acetylcholine receptor M1 (Homo sapiens). The experiment in a line: Binding affinity at the unliganded human muscarinic acetylcholine receptor M1 was estimated as log affinity (log1/M). The essentials: as §2
Test [9] deals with T3, Muscarinic acetylcholine receptor M4 (Homo sapiens). Put plainly: Cooperativity with NMS at human muscarinic acetylcholine receptor M4. An outline of the steps: as §1
Test [10] shares this target. Put plainly: Cooperativity with acetylcholine at human muscarinic acetylcholine receptor M4. The essentials:
as §1

Test [11] has the same target. Put plainly: Binding affinity at the unliganded human muscarinic acetylcholine receptor M4 was estimated as log affinity (log1/M). The essentials:
as §2

Test [12] deals with T2, Muscarinic acetylcholine receptor M2 (Homo sapiens). The experiment in a line: Cooperativity with NMS at human muscarinic acetylcholine receptor M2. An outline of the steps:
as §1

Test [13] concerns the target Muscarinic acetylcholine receptor M3 (Homo sapiens) (UniProt P20309). The experiment in a line: Cooperativity with acetylcholine at human muscarinic acetylcholine receptor M3. An outline of the steps:
as §1

The target is the same in test [14]. The experiment in a line: Cooperativity with NMS at human muscarinic acetylcholine receptor M3. An outline of the steps: as §1
For test [15], the target named is T1, Muscarinic acetylcholine receptor M1 (Homo sapiens). The experiment in a line: Binding affinity at the NMS liganded human muscarinic acetylcholine receptor M1 was estimated as log affinity (log1/M). The essentials:
as §2

The target of test [16] is T2, Muscarinic acetylcholine receptor M2 (Homo sapiens). The experiment in a line: Binding affinity at the unliganded human muscarinic acetylcholine receptor M2 was estimated as log affinity (log1/M). An outline of the steps: as §2

Muscarinic acetylcholine receptor M3 (Homo sapiens), sequence (P20309 whole entry, looked up): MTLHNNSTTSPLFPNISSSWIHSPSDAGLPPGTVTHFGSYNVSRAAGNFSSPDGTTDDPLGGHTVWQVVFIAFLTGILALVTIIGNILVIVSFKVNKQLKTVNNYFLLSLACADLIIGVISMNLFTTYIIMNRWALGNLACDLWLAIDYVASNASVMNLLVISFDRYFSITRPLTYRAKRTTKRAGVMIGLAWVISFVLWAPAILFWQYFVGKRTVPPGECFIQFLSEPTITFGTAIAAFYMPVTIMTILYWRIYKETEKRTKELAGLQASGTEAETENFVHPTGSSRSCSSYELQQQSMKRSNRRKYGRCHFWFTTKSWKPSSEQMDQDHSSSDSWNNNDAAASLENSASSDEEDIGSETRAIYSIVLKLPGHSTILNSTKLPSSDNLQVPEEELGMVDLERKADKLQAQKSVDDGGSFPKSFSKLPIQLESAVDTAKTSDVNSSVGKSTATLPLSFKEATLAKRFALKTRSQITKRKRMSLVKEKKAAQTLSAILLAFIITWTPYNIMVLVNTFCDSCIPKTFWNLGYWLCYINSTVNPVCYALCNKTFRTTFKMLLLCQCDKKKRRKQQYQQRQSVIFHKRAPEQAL

In the case of `O=C1C[C@@H]2OCC=C3C[N+]4(Cc5ccccc5)CC[C@]56c7ccccc7N1[C@H]5[C@H]2[C@H]3C[C@@H]64` (stereo not given in full), the Cooperativity in test [1] was under 0.2; in test [2], 2; in test [6], under 0.2; in test [9] it was 2; in [10] it was 0.8; in [12], over 2. The figures for the Cooperativity in test [13] and in test [14] were 0.8 and 2, respectively. For the same compound, the Affinity in test [3] is 5.3; in [4], 6.3; in test [5], 5.6; in test [7] it was under 5.2; in test [8], under 5; in [11], under 5.3. In addition, the Affinity in test [15] is 5.2; in test [16] it was 5.3.
For `O=C1C[C@@H]2OCC=C3C[N+]4(Cc5ccc6ccccc6c5)CC[C@]56c7ccccc7N1[C@H]5[C@H]2[C@H]3C[C@@H]64` (stereo not given in full), the Cooperativity in [1] is 0.8; in test [2] it was 2; in [6], under 0.2; in test [9], 2; in [10] it was 0.8; in test [12], over 2. Further, the Cooperativity was 0.8 in test [13] and 2 in test [14]. The Affinity in test [3] is 6; in test [4], 6.1; in test [5], 5.9; in [7], under 5.8; in test [8], under 5.3; in test [11], under 5.6. The Affinity in test [15] and in test [16] was 5.5 throughout.
`C=CC[N+]12CC[C@@]34c5ccccc5N5C(=O)C[C@@H]6OCC=C(C1)[C@H](C[C@@H]32)[C@@H]6[C@H]54` (stereo not given in full): the Cooperativity in [1] is under 0.2; in test [2], 1.19; in test [6], under 0.2; in test [9], 1.19; in test [10], 0.8; in test [12], over 2. Moreover, the Cooperativity in test [13] was under 0.2; in test [14] it was 1.19. Besides, the Affinity is 4.6 in test [3]; 5.9 in test [4]; 5 in test [5]; 4.6 in test [7]; 4.7 in [8]; 5 in [11]. Moreover, the Affinity in test [15] is 4.7; in [16] it was 5.3.
As for `C=CC[N+]12CC[C@@]34c5ccccc5N5/C=C6/[C@H]7C[C@H]8[C@@]9(CC[N@@+]8(CC=C)C/C7=C/CO)c7ccccc7N(/C=C(/[C@@H](C[C@@H]31)/C(=C\CO)C2)[C@H]54)[C@@H]69` (stereo not given in full), the Cooperativity was under 0.2 in test [1]; 0.8 in test [2]; under 0.2 in [6]; 1.19 in test [9]; under 0.2 in [10]; over 2 in test [12]. The Cooperativity in [13] and in [14] was 0.8 each time. For the same compound, the Affinity was 3.5 in test [3]; 6.5 in test [4]; 4.7 in test [5]; under 4 in test [7]; 4.9 in [8]; 4.7 in test [11]. Also, the Affinity in test [15] is 4.5; in test [16], 6.
For `C[N+]12CC[C@@]34c5ccccc5N5C(=O)C[C@@H]6OCC=C(C1)[C@H](C[C@@H]32)[C@@H]6[C@H]54` (stereo not given in full), the Cooperativity in [1] is 0.8; in [2], over 2; in [6] it was under 0.2; in [9], over 2; in test [10], under 0.2; in [12], over 2. Besides, the values for the Cooperativity in test [13] and in [14] were 0.8 and 2, respectively. Also, the Affinity was 4.1 in test [3]; 5.1 in test [4]; 4.7 in test [5]; under 4 in test [7]; under 4.1 in [8]; 4.1 in [11]. The Affinity was 4.5 in test [15] and 4.4 in test [16].
On to `N[N+]12CC[C@@]34c5ccccc5N5C(=O)C[C@@H]6OCC=C(C1)[C@H](C[C@@H]32)[C@@H]6[C@H]54` (stereo not given in full), for which the Cooperativity was 0.8 in test [1]; 2 in test [2]; 0.8 in test [6]; over 2 in test [9]; 0.8 in [10]; over 2 in test [12]. Also, the values for the Cooperativity in test [13] and in test [14] were 0.8 and 2, respectively. The Affinity in test [3] is 4.5; in test [4], 5.4; in test [5], 4.9; in test [7] it was under 4.4; in test [8] it was 4.3; in test [11], under 4.4. The Affinity in test [15] was 4.7; in [16], under 4.8.
As for `O=C1C[C@@H]2OCC=C3C[N+]4(Cc5cccc([N+](=O)[O-])c5)CC[C@]56c7ccccc7N1[C@H]5[C@H]2[C@H]3C[C@@H]64` (stereo not given in full), the Cooperativity in test [1] was 0.8; in test [2], 2; in test [6], 0.8; in [9], over 2; in test [10], 0.8; in [12], over 2. In addition, the values for the Cooperativity in test [13] and in [14] were 0.8 and 2, respectively. In addition, the Affinity in test [3] is 4.8; in [4], 6; in test [5], 5.6; in [7] it was under 4.7; in test [8], under 4.9; in test [11], under 5.2. For the same compound, the Affinity is 5.1 in [15] and under 5.4 in [16].
Consider `O=C1C[C@@H]2OCC=C3C[N+]4(Cc5ccc(-c6ccccc6)cc5)CC[C@]56c7ccccc7N1[C@H]5[C@H]2[C@H]3C[C@@H]64` (stereo not given in full), for which the Cooperativity in [1] is under 0.2; in test [2] it was 0.8; in [6], under 0.2; in test [9], 2; in [10], 0.8; in test [12], over 2. The figures for the Cooperativity in test [13] and in test [14] were under 0.2 and 1.19, respectively. Also, the Affinity in [3] is 5.7; in test [4] it was 5.9; in test [5] it was 6.3; in [7] it was 5.6; in [8], 5.7; in [15], 5.3. In addition, the Affinity in test [16] is 5.6.
On to `O=C1C[C@@H]2OCC=C3CN4CC[C@]56c7ccccc7N1[C@H]5[C@H]2[C@H]3C[C@H]46`, for which the Affinity was 5.3 in test [4], 5.2 in [5], 5 in test [11] and 5 in test [16]. Further, the Cooperativity is under 0.2 in test [6], 2 in test [9], 0.8 in test [10] and over 2 in test [12].
